Results reported in ChEMBL document CHEMBL4024793, “Development of Stem-Cell-Mobilizing Agents Targeting CXCR4 Receptor for Peripheral Blood Stem Cell Transplantation and Beyond” (J Med Chem, 2018).
Active and inactive are the calls of the source. No cut-off for these calls is given here.

Legend:
[1] = Cytotoxicity against human Detroit 551 cells; type: cell-based
[2] = molecular target: C-X-C chemokine receptor type 6 (Homo sapiens) (UniProt O00574); test: Antagonist activity at human CXCR6 at 10 uM preincubated for 30 mins followed agonist addition measured after 30 to 60 mins by cAMP assay; type: functional
How it was run: (§1)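 GPCR cAMP assay with a single test concentration of 10 μM; result expressed as percentage inhibition for each chemokine receptor.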

Mus musculus [3] = test: In vivo induction of WBC mobilization in C57BL/6 mouse at 35 mg/kg, sc measured after 2 hrs; type: functional, organism-based
How it was run: (§2)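 C57BL/6 mice given a single SC injection at 6 or 35 mg/kg. Blood collected 2 h after dosing and analysed for total white blood cells, neutrophils, lymphocytes and monocytes.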

Mus musculus [4] = test: In vivo antagonist activity at CXCR4 in C57BL/6 mouse assessed as induction of monocytes molization at 35 mg/kg, sc measured after 2 hrs relative to AMD3100; type: functional; design: scale not given: the % may be the effect or the level left; how it was run: as §2
Rattus norvegicus [5] = test: Cardiotoxicity in Sprague-Dawley rat assessed as effect on heart color at 50 mg/kg/day, sc administered for 14 days relative to control; type: toxicity, organism-based; conditions: in vivo, 336 h
How it was run: (§3)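 Non-GLP 14-day repeated-dose study in SD rats given 50 mg/kg/day SC. Major organs (liver, kidney, lung, heart) compared with vehicle for size, weight and colour. Blood analysed for hematological and biochemical parameters.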

[6] = Half life in C57BL/6 mouse at 6 mg/kg, sc measured up to 4 hrs post dose by LC-MS/MS analysis; type: ADME, organism-based; conditions: in vivo
How it was run: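 Male C57BL/6 mice (23.4–25.4 g), quarantined one week, non-fasted, n = 3; single SC dose of 6 mg/kg in 100% saline. Blood taken by cardiac puncture at 0, 0.03, 0.08, 0.25, 1, 1.5, 2 and 4 h and stored at -80 °C. Plasma analysed by LC–MS/MS; parameters from non-compartmental analysis; mean ± SD.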

[7] = Acute toxicity in sc dosed C57BL/6 mouse assessed as maximum tolerated dose by measuring mortality; type: organism-based; conditions: in vivo
How it was run: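 Male C57BL/6 or ICR mice (n = 3/group) dosed subcutaneously with escalating doses, low to high; MTD taken as highest dose giving zero mortality (0/3).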

Mus musculus [8] = test: Induction of hematopoietic stem cell mobilization in C57BL/6 mouse PBMC assessed as increase in CFU-GM colonies at 35 mg/kg, sc administered on day 5 post G-CSF addition measured after 2 hrs post dose by colony forming assay; type: functional, organism-based
How it was run: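 Male C57BL/6 mice received G-CSF 100 µg/kg SC daily for 4 days. On day 5 they received G-CSF plus compound SC (6 or 35 mg/kg). Heparinized blood taken 2 h later; PBMCs isolated and cultured in methylcellulose medium for 10–14 days. CFU-GM colonies (aggregates of ≥50 cells) counted under an inverted microscope. 8–12 mice per group; mean ± SEM; t test against G-CSF alone.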

[9] = molecular target: C-C chemokine receptor type 5 (Homo sapiens) (UniProt P51681); test: Antagonist activity at human CCR5 expressed in CHOK1 cells assessed as inhibition of CCL3-induced cAMP accumulation at 10 uM preincubated for 30 mins followed agonist addition measured after 30 to 60 mins; type: functional, cell-based; how it was run: as §1
Chain of C-C chemokine receptor type 5 (Homo sapiens) (P51681 whole entry, looked up): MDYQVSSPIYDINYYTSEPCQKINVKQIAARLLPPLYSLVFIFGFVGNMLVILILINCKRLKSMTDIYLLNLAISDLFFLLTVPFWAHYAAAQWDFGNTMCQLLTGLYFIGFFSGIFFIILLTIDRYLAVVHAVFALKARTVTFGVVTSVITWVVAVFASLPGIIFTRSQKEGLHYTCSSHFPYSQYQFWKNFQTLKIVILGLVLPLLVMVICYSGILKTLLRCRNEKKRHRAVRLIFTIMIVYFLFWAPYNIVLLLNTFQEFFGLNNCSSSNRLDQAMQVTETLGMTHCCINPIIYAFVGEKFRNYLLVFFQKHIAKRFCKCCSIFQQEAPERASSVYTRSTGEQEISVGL

[10] = molecular target: C-X-C chemokine receptor type 2 (Homo sapiens) (UniProt P25025); test: Antagonist activity at human CXCR2 expressed in CHOK1 cells assessed as inhibition of interleukin-8-induced cAMP accumulation at 10 uM preincubated for 30 mins followed agonist addition measured after 30 to 60 mins; type: functional, cell-based; how it was run: as §1
Chain of C-X-C chemokine receptor type 2 (Homo sapiens) (P25025 whole entry): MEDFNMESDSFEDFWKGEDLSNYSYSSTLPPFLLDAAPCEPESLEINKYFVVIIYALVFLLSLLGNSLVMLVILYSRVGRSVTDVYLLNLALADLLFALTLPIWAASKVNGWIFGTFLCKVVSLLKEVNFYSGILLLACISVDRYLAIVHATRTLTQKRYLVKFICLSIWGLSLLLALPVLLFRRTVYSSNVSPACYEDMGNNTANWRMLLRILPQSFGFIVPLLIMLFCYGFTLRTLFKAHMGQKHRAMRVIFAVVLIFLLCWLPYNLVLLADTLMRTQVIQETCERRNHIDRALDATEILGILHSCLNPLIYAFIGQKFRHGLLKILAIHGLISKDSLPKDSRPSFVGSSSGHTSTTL

Rattus norvegicus [11] = test: Hepatotoxicity in Sprague-Dawley rat assessed as effect on liver size at 50 mg/kg/day, sc administered for 14 days relative to control; type: toxicity, organism-based; conditions: in vivo, 336 h; how it was run: as §3
Mus musculus [12] = test: Induction of hematopoietic stem cell mobilization in C57BL/6 mouse assessed as induction of movement of HSCs and EPCs into peripheral circulation at 35 mg/kg, sc measured after 2 hrs by flow cytometric analysis relative to control; type: functional
[13] = molecular target: C-X-C chemokine receptor type 4 (Homo sapiens, UniProt P61073); test: Displacement of [125I]CXCL12 from human CXCR4 expressed in HEK293 cell membranes after 1.5 hrs by Topcount method
Cytochrome P450 2C19 = Cytochrome P450 2C19 (Homo sapiens, UniProt P33261); test: Inhibition of human liver microsomal CYP2C19; type: ADME
Rattus norvegicus [14] = test: Hepatotoxicity in Sprague-Dawley rat assessed as effect on liver color at 50 mg/kg/day, sc administered for 14 days relative to control; type: toxicity, organism-based; conditions: in vivo, 336 h; how it was run: as §3
Cytochrome P450 2D6 = Cytochrome P450 2D6 (Homo sapiens, UniProt P10635); test: Inhibition of human liver microsomal CYP2D6; type: ADME
Chain of Cytochrome P450 2D6 (P10635 whole entry): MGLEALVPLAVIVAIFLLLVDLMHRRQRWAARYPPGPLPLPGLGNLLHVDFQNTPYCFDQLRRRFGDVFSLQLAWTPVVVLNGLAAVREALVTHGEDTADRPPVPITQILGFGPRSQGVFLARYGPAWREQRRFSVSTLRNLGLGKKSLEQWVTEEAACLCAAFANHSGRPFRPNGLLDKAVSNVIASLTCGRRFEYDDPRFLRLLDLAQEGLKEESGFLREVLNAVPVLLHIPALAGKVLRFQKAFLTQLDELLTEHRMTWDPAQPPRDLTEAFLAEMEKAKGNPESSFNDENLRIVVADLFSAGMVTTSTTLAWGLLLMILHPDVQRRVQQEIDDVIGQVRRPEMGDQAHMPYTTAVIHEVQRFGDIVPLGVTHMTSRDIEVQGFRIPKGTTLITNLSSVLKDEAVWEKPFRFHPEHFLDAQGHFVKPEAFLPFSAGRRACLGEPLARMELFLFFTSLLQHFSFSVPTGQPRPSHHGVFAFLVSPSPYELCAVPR

Rattus norvegicus [15] = test: Renal toxicity in Sprague-Dawley rat assessed as effect on kidney histology parameters up to 100 mg/kg/day, sc after 24 hrs by H and E staining based microscopy; type: organism-based; conditions: in vivo
How it was run: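 Acute kidney histology study in SD rats at doses up to 100 mg/kg. Renal tissue compared with controls by photomicrographs.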

Rattus norvegicus [16] = test: Toxicity in Sprague-Dawley rat assessed as effect on lung color at 50 mg/kg/day, sc administered for 14 days relative to control; type: organism-based; conditions: in vivo, 336 h; how it was run: as §3
[17] = molecular target: C-C chemokine receptor type 7 (Homo sapiens) (UniProt P32248); test: Antagonist activity at human CCR7 expressed in CHOK1 cells assessed as inhibition of CCL19-induced cAMP accumulation at 10 uM preincubated for 30 mins followed agonist addition measured after 30 to 60 mins; type: functional, cell-based; how it was run: as §1
Chain of C-C chemokine receptor type 7 (Homo sapiens) (P32248 whole entry): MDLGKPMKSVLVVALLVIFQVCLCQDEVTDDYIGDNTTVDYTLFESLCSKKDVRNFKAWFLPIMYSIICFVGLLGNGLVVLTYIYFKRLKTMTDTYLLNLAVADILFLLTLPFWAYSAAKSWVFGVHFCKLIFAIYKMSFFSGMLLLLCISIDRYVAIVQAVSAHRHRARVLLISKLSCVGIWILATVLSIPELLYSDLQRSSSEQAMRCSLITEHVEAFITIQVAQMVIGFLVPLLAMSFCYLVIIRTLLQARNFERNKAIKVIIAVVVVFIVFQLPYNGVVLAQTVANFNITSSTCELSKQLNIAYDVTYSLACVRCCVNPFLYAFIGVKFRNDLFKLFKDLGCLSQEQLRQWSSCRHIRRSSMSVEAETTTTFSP

Mus musculus [18] = test: In vivo antagonist activity at CXCR4 in C57BL/6 mouse assessed as induction of neutrophils molization at 35 mg/kg, sc measured after 2 hrs relative to untreated control; type: functional
Rattus norvegicus [19] = test: Renal toxicity in Sprague-Dawley rat assessed as effect on kidney color at 50 mg/kg/day, sc administered for 14 days relative to control; type: organism-based; conditions: in vivo, 336 h; how it was run: as §3
[20] = molecular target: C-X-C chemokine receptor type 1 (Homo sapiens) (UniProt P25024); test: Antagonist activity at human CXCR1 expressed in CHOK1 cells assessed as inhibition of interleukin-8-induced cAMP accumulation at 10 uM preincubated for 30 mins followed agonist addition measured after 30 to 60 mins; type: functional, cell-based; how it was run: as §1
[21] = molecular target: Voltage-dependent N-type calcium channel subunit alpha-1B (Rattus norvegicus) (UniProt Q02294); test: Displacement of [125I]omega-conotoxin GVIA from rat brain Cav2.2 at 10 uM after 30 mins by scintillation counting
Chain of Voltage-dependent N-type calcium channel subunit alpha-1B (Rattus norvegicus) (Q02294 whole entry, looked up): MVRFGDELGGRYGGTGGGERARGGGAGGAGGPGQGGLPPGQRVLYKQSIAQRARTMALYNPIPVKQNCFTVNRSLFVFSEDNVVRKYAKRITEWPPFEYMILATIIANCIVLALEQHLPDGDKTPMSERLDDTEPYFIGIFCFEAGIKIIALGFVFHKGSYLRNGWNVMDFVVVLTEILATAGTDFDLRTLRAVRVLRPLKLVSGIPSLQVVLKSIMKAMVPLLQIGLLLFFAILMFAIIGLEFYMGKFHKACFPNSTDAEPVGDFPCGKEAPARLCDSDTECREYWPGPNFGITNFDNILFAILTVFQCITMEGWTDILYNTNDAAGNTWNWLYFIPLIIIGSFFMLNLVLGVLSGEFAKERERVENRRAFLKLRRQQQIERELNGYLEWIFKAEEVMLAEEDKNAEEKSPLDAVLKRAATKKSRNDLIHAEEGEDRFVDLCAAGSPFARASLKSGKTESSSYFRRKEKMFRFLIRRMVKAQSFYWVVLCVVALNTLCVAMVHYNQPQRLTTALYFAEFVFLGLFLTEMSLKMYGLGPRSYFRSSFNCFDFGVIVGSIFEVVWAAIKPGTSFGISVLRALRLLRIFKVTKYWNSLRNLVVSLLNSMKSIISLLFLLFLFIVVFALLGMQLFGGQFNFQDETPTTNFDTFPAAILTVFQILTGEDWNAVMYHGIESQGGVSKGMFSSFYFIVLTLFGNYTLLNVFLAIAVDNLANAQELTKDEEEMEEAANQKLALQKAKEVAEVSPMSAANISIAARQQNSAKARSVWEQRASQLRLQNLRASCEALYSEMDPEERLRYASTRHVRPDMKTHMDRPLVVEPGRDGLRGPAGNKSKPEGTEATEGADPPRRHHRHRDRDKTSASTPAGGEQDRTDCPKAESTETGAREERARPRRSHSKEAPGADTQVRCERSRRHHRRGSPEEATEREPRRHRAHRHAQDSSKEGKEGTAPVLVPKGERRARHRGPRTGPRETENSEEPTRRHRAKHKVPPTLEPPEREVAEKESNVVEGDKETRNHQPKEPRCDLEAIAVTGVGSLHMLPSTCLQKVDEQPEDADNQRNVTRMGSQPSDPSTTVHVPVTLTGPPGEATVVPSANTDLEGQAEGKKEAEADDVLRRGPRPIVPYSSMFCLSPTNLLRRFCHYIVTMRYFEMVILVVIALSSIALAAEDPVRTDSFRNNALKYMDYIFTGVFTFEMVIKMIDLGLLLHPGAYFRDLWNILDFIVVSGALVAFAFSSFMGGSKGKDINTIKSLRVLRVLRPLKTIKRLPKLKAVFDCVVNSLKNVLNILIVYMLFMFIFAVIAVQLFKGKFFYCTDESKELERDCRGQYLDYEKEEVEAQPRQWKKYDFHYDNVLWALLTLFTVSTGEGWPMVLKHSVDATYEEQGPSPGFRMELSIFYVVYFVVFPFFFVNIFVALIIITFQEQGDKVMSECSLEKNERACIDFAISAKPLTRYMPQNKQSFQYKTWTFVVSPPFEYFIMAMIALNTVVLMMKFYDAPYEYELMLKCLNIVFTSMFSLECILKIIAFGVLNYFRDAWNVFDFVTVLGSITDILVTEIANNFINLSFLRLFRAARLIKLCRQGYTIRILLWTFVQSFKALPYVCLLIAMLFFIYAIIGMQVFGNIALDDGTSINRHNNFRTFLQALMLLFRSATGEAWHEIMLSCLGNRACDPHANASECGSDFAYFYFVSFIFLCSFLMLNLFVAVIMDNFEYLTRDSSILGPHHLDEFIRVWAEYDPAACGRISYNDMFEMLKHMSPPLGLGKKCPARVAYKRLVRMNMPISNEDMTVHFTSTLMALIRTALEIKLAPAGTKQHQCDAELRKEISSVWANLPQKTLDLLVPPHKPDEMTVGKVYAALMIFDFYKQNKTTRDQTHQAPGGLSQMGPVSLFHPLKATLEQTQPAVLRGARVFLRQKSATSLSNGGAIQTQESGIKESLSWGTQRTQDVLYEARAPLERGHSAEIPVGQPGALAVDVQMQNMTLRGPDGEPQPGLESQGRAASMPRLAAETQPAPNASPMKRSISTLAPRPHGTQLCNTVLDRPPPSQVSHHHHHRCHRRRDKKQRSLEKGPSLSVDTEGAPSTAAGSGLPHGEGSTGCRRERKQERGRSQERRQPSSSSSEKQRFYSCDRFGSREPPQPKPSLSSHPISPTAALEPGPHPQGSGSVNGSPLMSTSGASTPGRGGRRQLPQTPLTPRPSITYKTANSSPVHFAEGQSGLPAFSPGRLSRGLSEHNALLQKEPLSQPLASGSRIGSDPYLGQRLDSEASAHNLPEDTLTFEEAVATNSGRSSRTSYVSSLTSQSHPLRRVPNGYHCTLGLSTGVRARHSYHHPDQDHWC

[22] = molecular target: C-C chemokine receptor type 10 (Homo sapiens) (UniProt P46092); test: Antagonist activity at human CCR10 expressed in CHOK1 cells assessed as inhibition of CCL27-induced cAMP accumulation at 10 uM preincubated for 30 mins followed agonist addition measured after 30 to 60 mins; type: functional, cell-based; how it was run: as §1
Chain of C-C chemokine receptor type 10 (Homo sapiens) (P46092 whole entry): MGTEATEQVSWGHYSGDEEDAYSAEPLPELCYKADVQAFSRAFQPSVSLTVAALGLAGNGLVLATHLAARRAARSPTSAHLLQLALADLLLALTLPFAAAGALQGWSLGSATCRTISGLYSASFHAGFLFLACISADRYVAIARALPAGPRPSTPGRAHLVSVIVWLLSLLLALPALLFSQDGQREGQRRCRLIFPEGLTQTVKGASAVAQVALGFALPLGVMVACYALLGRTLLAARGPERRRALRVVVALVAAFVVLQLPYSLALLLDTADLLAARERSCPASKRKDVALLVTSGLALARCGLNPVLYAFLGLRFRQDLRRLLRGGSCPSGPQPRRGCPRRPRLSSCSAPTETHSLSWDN

Rattus norvegicus [23] = test: Toxicity in Sprague-Dawley rat assessed as effect on lung weight at 50 mg/kg/day, sc administered for 14 days relative to control; type: organism-based; conditions: in vivo, 336 h; how it was run: as §3
Cytochrome P450 1A2 = Cytochrome P450 1A2 (Homo sapiens, UniProt P05177); test: Inhibition of human liver microsomal CYP1A2; type: ADME
Chain of Cytochrome P450 1A2 (P05177 whole entry): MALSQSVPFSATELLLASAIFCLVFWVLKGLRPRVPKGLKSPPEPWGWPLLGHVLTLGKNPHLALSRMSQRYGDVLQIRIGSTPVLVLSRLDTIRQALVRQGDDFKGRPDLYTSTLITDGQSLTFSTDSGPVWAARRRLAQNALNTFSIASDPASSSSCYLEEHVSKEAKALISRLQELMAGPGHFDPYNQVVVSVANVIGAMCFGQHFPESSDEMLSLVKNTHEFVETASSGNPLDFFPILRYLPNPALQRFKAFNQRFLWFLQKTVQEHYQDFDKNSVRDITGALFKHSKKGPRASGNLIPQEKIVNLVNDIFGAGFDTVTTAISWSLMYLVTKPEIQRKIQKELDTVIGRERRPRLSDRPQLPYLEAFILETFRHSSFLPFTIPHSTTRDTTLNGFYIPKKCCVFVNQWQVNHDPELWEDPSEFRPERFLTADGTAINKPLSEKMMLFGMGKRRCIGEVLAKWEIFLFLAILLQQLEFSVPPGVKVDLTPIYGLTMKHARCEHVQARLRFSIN

Rattus norvegicus [24] = test: Cardiotoxicity in Sprague-Dawley rat assessed as effect on heart weight at 50 mg/kg/day, sc administered for 14 days relative to control; type: toxicity, organism-based; conditions: in vivo, 336 h; how it was run: as §3

Cc1cc(NC2CCN(C(=O)CCNCC(=O)O)CC2)nc(NCc2cn(CCCNCCCNC3CCCCC3)nn2)n1
CC50 [1]: > 100 µM | Efficacy [2]: -3.9% | Activity (Mus musculus [3]): Active | Activity (Mus musculus [4]): 30 - 50% | Activity (Rattus norvegicus [5]): Non-Toxic | half-life [6]: 30 min | MTD [7]: 75 mg/kg | Activity (Mus musculus [8]): Active | Efficacy [9]: 0.5% | Efficacy [10]: 0.5% | Activity (Rattus norvegicus [11]): Non-Toxic | fold change (FC) (Mus musculus [12]): 7 | IC50 [13]: 34.2 nM | IC50 (Cytochrome P450 2C19): > 100 µM | Activity (Rattus norvegicus [14]): Non-Toxic | IC50 (Cytochrome P450 2D6): > 100 µM | Activity (Rattus norvegicus [15]): Non-Toxic | Activity (Rattus norvegicus [16]): Non-Toxic | Efficacy [17]: -4.2% | fold change (FC) (Mus musculus [18]): 2 - 4 | Activity (Rattus norvegicus [19]): Non-Toxic | Efficacy [20]: 0.3% | inhibition [21]: 73% | Efficacy [22]: 0.5% | Activity (Rattus norvegicus [23]): Non-Toxic | IC50 (Cytochrome P450 1A2): > 100 µM | Activity (Rattus norvegicus [24]): Non-Toxic
